Screening results (PubChem BioAssay)
Rows were chosen to be rich in hits. Some 2.3% of all compounds tested hit in one or more screens of this group.
F508del corr: correctors of CFTR F508del function in bronchial epithelial cells | 0.36% of 350,000 active | AID 720511 | activity (quench increase), % at 7.58 µM | CFBE cells, YFP halide quenching; stimulated with forskolin plus potentiator P3; % fluorescence drop versus neutral controls;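 active = mean added fluorescence quench of at least 8% versus neutral control, with both replicates also reaching 8%; inconclusive = only one of the mean or replicate conditions met; inactive = mean below 8% and not both replicates reaching 8%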;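 note: cells transiently co-express mutant CFTR-F508del with the halide-sensitive YFP; corrector assay measuring rescue of mutant channel to the surface after 24 h compound exposure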
ERp5 block: blocks human ERp5 reductase activity on insulin; inhibition, % at 9.99 µM; ERp5 insulin aggregation, absorbance 650 nm, 90 min; Q15084; 0.05% of 350,000 active;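 active = mean replicate inhibition above about 25%, with every replicate also reaching it, limit read from the data, passing the limit was not always enough; inconclusive = only one of those two criteria met; inactive = neither criterion met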
Target sequence (Q15084 whole entry, looked up): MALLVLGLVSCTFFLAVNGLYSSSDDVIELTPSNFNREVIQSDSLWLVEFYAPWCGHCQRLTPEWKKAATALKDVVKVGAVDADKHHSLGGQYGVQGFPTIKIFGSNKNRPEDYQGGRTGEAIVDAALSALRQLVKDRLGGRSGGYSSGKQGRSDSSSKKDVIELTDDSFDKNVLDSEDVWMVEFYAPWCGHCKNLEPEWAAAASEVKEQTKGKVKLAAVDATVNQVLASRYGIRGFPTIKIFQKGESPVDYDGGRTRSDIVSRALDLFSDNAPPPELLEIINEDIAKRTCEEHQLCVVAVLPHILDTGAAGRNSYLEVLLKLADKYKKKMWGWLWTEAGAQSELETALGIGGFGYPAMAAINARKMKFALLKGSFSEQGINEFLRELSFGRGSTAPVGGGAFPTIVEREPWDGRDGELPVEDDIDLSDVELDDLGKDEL
PDI turbidity: blocks human protein disulfide isomerase activity; PDI insulin aggregation turbidity, A650, 90 min; inhibition, % at 10 µM; 0.052% of 350,000 active; AID 588391;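 active = mean inhibition across replicates of 30% or more, whatever share of single replicates reach that level; inconclusive = mean inhibition below 30% while every single replicate reaches 30%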
Cneo AK release: causes C. neoformans cell lysis | adenylate kinase release luminescence, 4 h; normalised: neutral wells 0, clomiphene wells 100 | lysis activity, % at 15 µM | 0.2% of 360,000 active;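 active = mean lysis activity across replicates of at least 80%, whatever share of replicates individually reach that level; inactive = mean lysis activity below 80%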
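read-out = cell lysis signal | test system = log-phase Cryptococcus neoformans yeast cells | input = cells at 5 × 10^6 per mL | medium = fresh YPD growth medium | signal = luminescent adenylate kinase detection reagent | timing = 4 h at 37 °C static, read 1 h later | dosing = single dose | controls = Clomiphene as positive lysis control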
DENV2 CPE rescue: inhibitors of DENV2 cytopathic effect; DENV2-infected cells, cytopathic effect rescue, plate reader; CPE inhibition, % at 9.99 µM; 1.7% of 350,000 active; AID 651640; in the data active = CPE inhibition above about 20%, passing the limit was not always enough; inconclusive = no clear call, values can overlap the other calls; tested in BHK-21 cells;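 note: 0% = median of neutral control wells and 100% = median of positive control wells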
C2C12 statin: suppression of simvastatin myotoxicity; C2C12 myotubes + simvastatin, ATP luminescence, 48 h; scaled: DMSO 0, geranylgeraniol control 100; rescue of ATP level, % at 7.49 µM; 0.78% of 330,000 active;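 active = mean ATP rescue above about 67%, or every replicate alone reaching that limit, limit read from the data, passing the limit was not always enough; inconclusive = no clear call, values can overlap the other calls; inactive = mean under the limit and some replicate under it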;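 note: myotubes were challenged with 10 µM simvastatin during compound exposure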
* marks the source's active call; other numbers are inactive results; ? = inconclusive; · = no result given.

SMILES | F508del corr | ERp5 block | PDI turbidity | Cneo AK release | DENV2 CPE rescue | C2C12 statin
O=C(NCCc1ccccc1)c1ccccc1NC(=O)C1CCCCC1C(=O)O (stereo not drawn) | -0.8 | -0.9 | · | · | 44.2* | ·
Cc1noc(C)c1NC(=O)N(C)C[C@H]1OCCCC[C@@H](C)Oc2ccc(NS(=O)(=O)c3ccccc3)cc2C(=O)N([C@H](C)CO)C[C@H]1C | -0.7 | 0.9 | · | -2.2 | 69.9* | ·
O=C(Nc1ccccc1)N1CCCCN2[C@@H](CO)[C@H](c3ccc(C#Cc4ccccc4)cc3)[C@@H]2C1 | 8.1* | -0.2 | · | 1.5 | 5.2 | ·
Cc1noc(C)c1S(=O)(=O)N(C)C[C@H]1OCCCC[C@@H](C)Oc2ccc(NC(=O)NC3CCCCC3)cc2C(=O)N([C@@H](C)CO)C[C@H]1C | 1.5 | 11.5 | · | 5.0 | -9.3 | ·
Cc1c(C(=O)Nc2ccccc2F)sc2ncn(CC(=O)N3CCOCC3)c(=O)c12 | -0.7 | 0.8 | 2.2 | 4.5 | 52.1* | -15.5
COC(=O)c1[nH]c2cc(C)ccc2c1NC(=O)CN1CCN(c2ccccc2OC)CC1 | · | · | -1.5 | 1.0 | · | 86.2*
CC(C)C#Cc1ccc([C@H]2[C@@H](CO)N3C(=O)CN(C(=O)NC4CCCCC4)C[C@@H]23)cc1 | 3.9 | -10.9 | · | · | -1.4 | ·
C[C@@H]1CN([C@@H](C)CO)C(=O)c2cc(-c3cncnc3)cnc2O[C@H]1CN(C)C(=O)CN1CCOCC1 | 0.3 | -2.9 | · | 105.1* | -4.1 | 1.2
O=C(NCCN1CCCC1)[C@H]1N[C@H]2c3ccc(-c4ccccc4)c(=O)n3C[C@H]2[C@@H]1CO | -0.9 | 5.9 | · | -2.8 | 85.0* | -11.2
CCCNC(=O)N1CC2(CCN(S(=O)(=O)CC)CC2)c2c([nH]c3cc(OC)ccc23)[C@H]1CO | 1.7 | -11.7 | · | · | -3.6 | ·
CCOC(=O)Cn1c(N2CCOCC2)nc2c1c(=O)[nH]c(=O)n2C | · | · | 6.3 | 2.3 | · | 118.4*
COCC(=O)Nc1ccc2c(c1)C(=O)N(C)C[C@@H](OC)[C@H](C)CN(C(=O)c1ccccn1)[C@H](C)CO2 | -1.6 | 2.5 | · | -1.5 | -5.2 | -1.5
COc1ccc(C#Cc2ccc3c(c2)[C@H]2[C@H](CCN2C(=O)c2cccc(F)c2)[C@@H](CO)N3)cc1 | -1.4 | -2.6 | · | 14.8 | ? | -22.2
CO[C@H]1CN(C)C(=O)c2cc(NS(=O)(=O)c3cccc(F)c3)ccc2OC[C@@H](C)N(Cc2cc(F)ccc2F)C[C@@H]1C | 0.2 | 0.4 | · | -2.8 | 22.1* | 19.6
CC(C)(C)NC(=O)c1cccc2c1-c1ccccc1C2=O | 10.1* | 0.1 | 4.6 | -0.2 | 7.4 | 22.1
NS(=O)(=O)c1ccc(CNC(=O)c2ccc3ccccc3n2)cc1 | 4.7 | -1.2 | 10.3 | -2.9 | -0.4 | 11.1
COC(=O)c1ccc([C@@H]2C=C(C(=O)N3CCN(Cc4ccc5c(c4)OCO5)CC3)O[C@H](OCc3ccc(CO)cc3)C2)cc1 | 2.2 | 1.7 | · | -7.2 | 1.1 | ·
CCN(c1ccccc1)S(=O)(=O)c1ccc(OC)c(NC(=O)c2c(C)noc2C)c1 | -1.5 | 27.4* | 1.5 | -0.2 | 16.2 | -28.3
C[C@H]1CCCCO[C@H](CN(C)C(=O)Nc2ccc(F)cc2)[C@@H](C)CN([C@@H](C)CO)C(=O)c2cc(NC(=O)Cc3ccccc3)ccc2O1 | -0.2 | 4.4 | · | -6.1 | -11.4 | 44.0
CNC[C@@H]1Oc2c(NS(=O)(=O)c3ccc(F)cc3)cccc2C(=O)N([C@H](C)CO)C[C@H]1C | -0.6 | 1.0 | · | 8.1 | 21.2* | 50.5
Cc1c(C(=O)N2CCOCC2)oc2ccc(S(=O)(=O)N3CCCC3)cc12 | · | · | 4.6 | 0.3 | · | 121.0*
O=C(c1ccc(F)cc1)N1CC(=O)N2[C@@H](CO)[C@H](c3ccc(C#CC4CC4)cc3)[C@@H]2C1 | -1.1 | -0.7 | · | · | 41.3* | ·
COc1cc(C2NC(=O)NC(C)=C2C(=O)OC2CCCCC2)cc(Cl)c1O (stereo not drawn) | 2.8 | -0.3 | -3.2 | 1.5 | 3.0 | 8.7
CC(C)C1C(C#N)=C(N)Oc2n[nH]c(-c3ccccc3)c21 (stereo not drawn) | · | · | 4.1 | -0.6 | · | ·
CN(C)N1C(N)=C(C#N)C(c2ccccc2)C2=C1CC(C)(C)CC2=O (stereo not drawn) | 0.6 | -3.5 | 4.6 | · | 45.7* | ·
CC1OC(OC2C(CO)OC(OCC3OC(OC(=O)[C@@]45CCC(C)(C)C[C@@H]4C4=CC[C@@H]6[C@@]7(C)CCC(OC8OCC(O)C(O)C8OC8OC(C)C(O)C(O)C8O)[C@@](C)(CO)C7CC[C@@]6(C)[C@]4(C)CC5)C(O)C(O)C3O)C(O)C2O)C(O)C(O)C1O (stereo partly drawn) | 3.9 | -0.9 | -3.5 | -0.6 | -1.8 | 2.1
S=C(Nc1ccc(Cl)cc1Cl)Nc1ccccc1Oc1ccccc1 | · | · | 3.6 | 359.7* | · | -9.0
O=[N+]([O-])c1ccccc1OCc1nc(-c2cccs2)no1 | -0.9 | 0.2 | -0.9 | · | 23.4* | ·
